Series [1] is described as follows: folding enthalpy; higher = less favourable; fluorescence melt of hairpins on a sequencing array, two-state fit. As to conditions: sodium 0.088 M. In short, it runs like this: (§1)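 Melting temperature and folding enthalpy were derived from bootstrapped two-state fits. The fitted temperatures were raised by 9.35 °C to agree with UV melts, and four replicates were combined by inverse variance. The underlying data were Cy3 fluorescence images of library hairpins, with annealed Cy3 and quencher oligos, on a sequenced MiSeq flow cell in 50 mM Na-HEPES pH 8.0, 25 mM NaCl, taken in 2.5 °C steps up to 60 °C, normalised to pre-quench Cy3 and to control constructs.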

A short description of series [2]: melting temperature; fluorescence melt of hairpins on a sequencing array, two-state fit, raised by 9.35 °C to match UV melts. As to conditions: sodium 0.088 M. The essentials: as §1

Here are results for 74 sequences from the array DNA melting data of Ke et al. (doi:10.1101/2024.01.08.574731).

Consider GTGGGTCGAAAGACGCAC (((.(((....))).))), for which the folding enthalpy in series [1] was -34.3 kcal/mol. Moreover, the Tm in series [2] stood at 63.3 °C.
As to GCGACGCGAAAGCCACGC (((..((....))..))), the folding enthalpy in series [1] was -17.7 kcal/mol. In addition, the Tm in series [2] stood at 48.7 °C.
The matching figures for GCTTAGCGAAAGCGTAGC (((..((....))..))): -28.9 kcal/mol and 61.3 °C.
Take GCCAGCGGAAACGCTAGC ((.((((....)))).)): the folding enthalpy in series [1] is -20.5 kcal/mol. Also, the Tm in series [2] amounted to 49 °C.
The matching figures for GATACAGCGAAAGCTATC (((..(((....)))))): -10.4 kcal/mol and 26.2 °C.
GTTGTCGAAAGACCAAC ((((((....))).))): in series [1], the folding enthalpy is -20.4 kcal/mol. In addition, the Tm in series [2] turned out to be 38 °C.
The matching figures for GATCTCCGCGAGATC ((((((...)))))): -44.8 kcal/mol and 55.4 °C.
The matching figures for GAACTACGAAAGTAATTC (((.(((....))).))): -17.3 kcal/mol and 31.5 °C.
The matching figures for GCGGCGCGAAAGCGAGGC ((..(((....)))..)): -24.8 kcal/mol and 63.9 °C.
For the sequence GAAAAAGAAATTTTTC ((((((....)))))), the folding enthalpy in series [1] is -14.6 kcal/mol. In addition, in series [2], the Tm stood at 28.1 °C.
The matching figures for GATCCTCAACAGGATC ((((((....)))))): -37.2 kcal/mol and 48.7 °C.
The matching figures for GCTTGTCGAAAGACCAGC (((.(((....))).))): -26.7 kcal/mol and 47.9 °C.
The matching figures for GTTGTCCGAAAGGAGAAC (((.(((....))).))): -28.5 kcal/mol and 51.2 °C.
As for GCCCAGCGAAAGCCAGGC (((..((....))..))), in series [1], the folding enthalpy was -20.6 kcal/mol. Also, in series [2], the Tm worked out at 55.2 °C.
For GATTCCGAAAGGAGGATC ((((((....)))..))) the same measures were -11.2 kcal/mol and 30.4 °C.
The matching figures for GGGTCCGAAAGGATTCCC ((((((....)))..))): -22.2 kcal/mol and 44.1 °C.
The matching figures for GGAAGGGGAAACCCTTTC (.(((((....))))).): -24.2 kcal/mol and 44.7 °C.
For GGGTAGCGAAAGCTCCCC (((.(((....))).))), in series [1], the folding enthalpy was -28 kcal/mol. Moreover, the Tm in series [2] amounted to 55.1 °C.
As to GTAGGCGAAAGCCAATAC ((((((....)))..))), the folding enthalpy in series [1] is -9.29 kcal/mol. Moreover, in series [2], the Tm turned out to be 33.6 °C.
With GATCTGGAGTCAGATC ((((((....)))))), the folding enthalpy in series [1] is -48.3 kcal/mol. Besides, in series [2], the Tm was 48.1 °C.
The matching figures for GATCTGGGGTCAGATC ((((((....)))))): -34.5 kcal/mol and 48.7 °C.
The matching figures for GGGTCCCGAAAGGGCCCC (((.(((....))).))): -17.9 kcal/mol and 67.2 °C.
The matching figures for GCACACGAAAGTGGGTGC ((((((....)))..))): -24.1 kcal/mol and 53.5 °C.
GTTTCTGAAAAGAAAC ((((((....)))))): in series [1], the folding enthalpy was -37 kcal/mol. Further, in series [2], the Tm was found to be 50.2 °C.
The matching figures for GATGTGCGAAAGCAAATC (((.(((....))).))): -23.3 kcal/mol and 46.6 °C.
For GACGGCGGAAACACCGCC (.(((.(....).))).) the same measures were -10.1 kcal/mol and 44.1 °C.
As for GGGTGCCCGAAAGGGCCC (((..(((....)))))), the folding enthalpy in series [1] is -11.6 kcal/mol. Also, the Tm in series [2] turned out to be 55.5 °C.
The matching figures for GGGCACGGAAACGCACCC (((..((....))..))): -20.2 kcal/mol and 35.6 °C.
Turning to GTTGACGGAAACGCCAAC ((((.((....)).)))), the folding enthalpy in series [1] is -39.8 kcal/mol. Also, in series [2], the Tm was 49.6 °C.
On to GAGTGTGGAAACACACTC (((((((....))))))), for which the folding enthalpy in series [1] is -36.1 kcal/mol. Moreover, the Tm in series [2] amounted to 66 °C.
For GCTCTGACGAAAGTCAGC (((..(((....)))))) the same measures were -7.47 kcal/mol and 31.3 °C.
Consider GTGGGGGGAAACTCCCAC (((((.(....).))))), for which the folding enthalpy in series [1] is -35.3 kcal/mol. The Tm in series [2] was 56.2 °C.
GATGAACGAAAGTTAATC (((.(((....))).))): the folding enthalpy in series [1] is -23.7 kcal/mol. For the same sequence, in series [2], the Tm worked out at 38.6 °C.
GTCGATGGAAACATTGGC (.(.(((....))).).): the folding enthalpy in series [1] is -29.2 kcal/mol. In addition, the Tm in series [2] is 35.1 °C.
The matching figures for GTCCTCGAAAGAGGCGAC ((((((....)))..))): -17 kcal/mol and 50.9 °C.
The matching figures for GATCCTTAACAGGATC ((((((....)))))): -36.3 kcal/mol and 49 °C.
The matching figures for GCTCGGCCGAAAGGCAGC (((..(((....)))))): -8.78 kcal/mol and 55.6 °C.
For GGGAACGAAAGTTTGCCC ((((((....)))..))), in series [1], the folding enthalpy was -20.8 kcal/mol. The Tm in series [2] amounted to 31.8 °C.
For GTCCAAGGAAACTTAGAC (((.(((....))).))) the same measures were -13.7 kcal/mol and 24.5 °C.
GTCCAGGGAAACCCAGAC (((..((....))..))): the folding enthalpy in series [1] was -17.4 kcal/mol. Besides, the Tm in series [2] was 31.4 °C.
The matching figures for GATCTGATCGCAGATC ((((((....)))))): -11.2 kcal/mol and 42.3 °C.
The matching figures for GTCAAAGAAATTTGAC ((((((....)))))): -29.1 kcal/mol and 45 °C.
The matching figures for GATCATGCGAAAGCAATC (((..(((....)))))): -9.85 kcal/mol and 22.5 °C.
Consider GATCAGTCGACTGATC ((((((....)))))), for which the folding enthalpy in series [1] is -53.5 kcal/mol. Also, in series [2], the Tm turned out to be 55.5 °C.
For GTGGATGAAAATCCAC ((((((....)))))) the same measures were -33.9 kcal/mol and 59.9 °C.
For GATCGTGGGGACGATC ((((((....)))))) the same measures were -36.2 kcal/mol and 54.3 °C.
The matching figures for GATTGGCGAAAGCCATC (((.(((....)))))): -9.48 kcal/mol and 41.3 °C.
On to GTATCACGAAAGTGTTAC (((.(((....))).))), for which the folding enthalpy in series [1] was -25.8 kcal/mol. In addition, in series [2], the Tm is 42.3 °C.
For GCTTGGCGAAAGCGCAGC (((..((....))..))) the same measures were -12.8 kcal/mol and 43.5 °C.
The matching figures for GCGTTGCGAAAGCTAAGC ((.(.((....)).).)): -26.9 kcal/mol and 59.2 °C.
In the case of GCGGCTTTCCGC ((((....)))), the folding enthalpy in series [1] was -25 kcal/mol. Moreover, the Tm in series [2] came to 56.6 °C.
For GCGGCTCCGAAAGGACGC (((..(((....)))))) the same measures were -41.2 kcal/mol and 54.7 °C.
For the sequence GCTGGCGAAAGCCTAAGC ((((((....)))..))), the folding enthalpy in series [1] was -16.5 kcal/mol. In addition, the Tm in series [2] was 51.5 °C.
As to GTCAAAACGAAAGTTGAC (((..(((....)))))), the folding enthalpy in series [1] is -24.4 kcal/mol. Further, the Tm in series [2] was determined as 40.5 °C.
For GACAGCGAAAGCTTGTC ((((((....))).))) the same measures were -22 kcal/mol and 52.6 °C.
The matching figures for GGCCCAGGAAACTGAGCC (((.(((....))).))): -32.4 kcal/mol and 49 °C.
For GGTGCGGGAAACCGCATC (.(((((....))))).) the same measures were -15.7 kcal/mol and 60.4 °C.
With GCAGTAGGAAACTACCGC ((.((((....)))).)), in series [1], the folding enthalpy is -22.5 kcal/mol. For the same sequence, in series [2], the Tm is 41 °C.
For GCGTTACTACGC ((((....)))) the same measures were -26.7 kcal/mol and 54.8 °C.
Turning to GGGTGCGAAAGCATTCCC ((((((....)))..))), in series [1], the folding enthalpy was -17.4 kcal/mol. Further, the Tm in series [2] came out at 46.9 °C.
The matching figures for GGATTCGGAAACGAGTTC (.(.(((....))).).): -18.1 kcal/mol and 28.7 °C.
For the sequence GGGAGCCGAAAGGCCCCC (((.(((....))).))), the folding enthalpy in series [1] was -21.3 kcal/mol. Besides, the Tm in series [2] came out at 65.9 °C.
GTATTACGAAAGTATTAC (((.(((....))).))): the folding enthalpy in series [1] was -28.4 kcal/mol. Further, the Tm in series [2] stood at 34.8 °C.
The matching figures for GATCTGATTACAGATC ((((((....)))))): -40.5 kcal/mol and 50 °C.
For the sequence GCGCGTCGAAAGACTCGC (((.(((....))).))), in series [1], the folding enthalpy was -38.7 kcal/mol. In addition, the Tm in series [2] is 58.4 °C.
The matching figures for GATGTGCGAAAGCATATC (((.(((....))).))): -32.6 kcal/mol and 54.2 °C.
The matching figures for GGGATCGGAAACGATTCC ((.((((....)))).)): -40.7 kcal/mol and 53.5 °C.
For GGGGACGAAAGTCAGCCC ((((((....)))..))) the same measures were -15.4 kcal/mol and 49.5 °C.
GACCGCGAAAGCGCGTC ((((((....))).))): the folding enthalpy in series [1] is -21 kcal/mol. In addition, the Tm in series [2] is 63.1 °C.
For GTCAAGGGAAACCCTGAC ((((.((....)).)))) the same measures were -33.8 kcal/mol and 43.7 °C.
For TTATCGAAAGATAA (((((....))))) the same measures were -14.7 kcal/mol and 36.5 °C.
For GATCACCGAAGTGATC ((((((....)))))), the folding enthalpy in series [1] is -38.1 kcal/mol. Also, the Tm in series [2] came out at 55.8 °C.
For GGGAGCGCGAAAGCGCCC (((..(((....)))))) the same measures were -10.1 kcal/mol and 58.6 °C.
As to GCAATCGAAAGATGTGC ((((((....))).))), the folding enthalpy in series [1] is -25.5 kcal/mol. The Tm in series [2] turned out to be 39.5 °C.
